Results from article PMC8012241 (Alzheimer's & Dementia : Translational Research & Clinical …, 2021).
Peptide text beside a SMILES is read from it.

Columns and labels:
[1] = target: solid insoluble form Aβ42 (s‐Aβ42) (Homo sapiens, UniProt P05067); experiment: Proteolysis of solid insoluble s-Aβ42 by the peptide; type: biochemical; details: over 7 days; 27% with peptide minus 17% without
In short: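 s-Aβ42 (0.3 mg), washed with CH3CN and CH3OH, was incubated with or without peptide (1 mM final) with HSA (0.125% w/v) in PBS at 37°C for 7 days, at five times the a-Aβ42 scale. HPLC was run daily and fragments were identified by ESI-MS. Solid weight was recorded on day 0 and day 7. The net decrease ratio is the with-peptide decrease minus the without-peptide decrease.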

[2] = Plasma clearance following intravenous bolus injection; type: in vivo, Male Wistar/ST rats; details: rat
[3] = Plasma level and brain uptake following intraperitoneal and nasal administration; type: in vivo, male ddY mice; details: mouse; for AUC(0-t): male, ddY, 1 mg
In short: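 Male ddY mice (25 g) received 1 mg of peptide either intranasally into the left nostril (100 mg/mL in PBS, 10 µL) or intraperitoneally (10 mg/mL in PBS). Blood was drawn at 5, 15 and 30 min. Brains were taken at 30 min after saline/heparin cardiac perfusion. Plasma and brain homogenate were extracted with methanol and assayed by positive-mode LC/MS on C18 (acetonitrile:0.1% acetic acid 10/90). AUC was computed to 30 min.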

A549 cells = experiment: Effect on the growth of A549 cells; type: cell-based, human; details: 72 hours
In short: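 A549 cells were grown in DMEM with 10% FBS and penicillin/streptomycin at 37°C in 5% CO2, then seeded at 4 x 10^3 cells/well. After 24 h the medium was replaced and cells were treated with 0.2 mM test peptide, 0.2 mM FLAG peptide or 4 µM cisplatin for 72 h. WST-8 was added for 1 h. Absorbance was read at 450 nm against a 620 nm reference.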

[4] = In vitro stability in plasma and whole blood; type: in vitro ADME; details: data not shown
[5] = target: authentic soluble form Aβ42 (a‐Aβ42) (Homo sapiens, UniProt P05067); details: cleaved in the central region; cited from earlier work
Sequence of authentic soluble form Aβ42 (a‐Aβ42) (P05067 672-713): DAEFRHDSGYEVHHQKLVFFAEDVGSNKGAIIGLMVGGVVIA

amyloid beta 42 (Aβ42) = details: serine protease inhibitor AEBSF; cited from earlier work
[6] = male, Wistar/ST, plasma, iv, 2 mg/animal

Sequence of solid insoluble form Aβ42 (s‐Aβ42) (P05067 672-713): as above

Molecule: CC[C@H](C)[C@H](NC(=O)[C@H](CCSC)NC(=O)[C@H](CCCNC(=N)N)NC(=O)[C@H](Cc1ccc(O)cc1)NC(=O)[C@H](C)NC(=O)[C@H](CCC(N)=O)NC(=O)CNC(=O)[C@H](CCCCN)NC(=O)[C@@H](N)CO)C(=O)O [ANA‐TA9] (H-SKGQAYRMI-OH)
- decreasing ratio of s‐Aβ42 by ANA‐TA9 (corrected for incubation without peptide) [1]: 10%
- AUC [2, 6]: 124 ng·h/mL
- clearance [2, 6]: 270 mL/min
- initial half‐life in plasma ([2]; i.v. bolus 2 mg/head, LC/MS): 10 s
- plasma concentration post‐injection ([2]; i.v. bolus 2 mg/head, within 15 minutes post-injection, LC/MS): below the detection limit
- AUC(0-t) ([3]; inhaled or intranasal): 27.2 ng·h/mL
- AUC(0-t) ([3]; ip): 193 ng·h/mL
- nasal AUC as percentage of intraperitoneal AUC ([3]; up to 30 minutes, 1 mg each route): 14%
- effect on the growth of A549 cells (A549 cells; 0.2 mM, WST-8, compared to 0.2 mM FLAG peptide control): did not show a significant inhibitory effect
- in vitro stability in plasma and whole blood [4]: not particularly labile

Molecule: [NH2][Pt]([NH2])([Cl])[Cl] [CDDP, Cisplatin, reference compound]
- effect on the growth of A549 cells (A549 cells; 4 μM, WST-8, positive control): inhibited the growth

Molecule: YKGSGFRMI [JAL‐TA9]
- cleavage of a‐Aβ42 and s‐Aβ42 [5]: cleaved
- effect of AEBSF on proteolytic activity (amyloid beta 42 (Aβ42)): completely inhibited
